Assay results: ChEMBL document CHEMBL3045292, “Synthesis and herbicidal activity of 2-(7-fluoro-3-oxo- 3,4-dihydro-2H-benzo[b][1,4]oxazin-6-yl)isoindoline-1,3-diones” (J Agric Food Chem, 2005)

Legend:
[1] = test system: Amaranthus blitum; test: Herbicidal activity against Amaranthus blitum assessed as weed growth inhibition at 75 g/ha pre-emergence treatment […]; type: functional; conditions: read-out: GI
Summary of the method: (§1)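 Pot-grown plants in the greenhouse, in clay soil (pH 6.5, 1.6% organic matter, 37.3% clay, CEC 12.1 cmol/kg). Compound was made up as a 100 g/L emulsified concentrate (DMF, Tween-80), diluted in water and sprayed at 75 g ai/ha. Pre-emergence spraying was 24 h after sowing; post-emergence at two-leaf (dicots) or one-leaf (monocots) stage. Untreated and DMF controls. Percent growth inhibition scored visually 15 days post-treatment.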

[2] = test system: Setaria viridis; test: Herbicidal activity against Setaria viridis (green foxtail) assessed as weed growth inhibition at 75 g/ha pre-emergence treatment […]; type: functional; conditions: read-out: GI; summary of the method: as §1
[3] = test system: Digitaria sanguinalis; test: Herbicidal activity against crabgrass Digitaria sanguinalis(hairy crabgrass) assessed as weed growth inhibition at 75 g/ha pre-emergence treatment […]; type: functional; conditions: read-out: GI; summary of the method: as §1
[4] = test system: Abutilon theophrasti; test: Herbicidal activity against Abutilon theophrasti (velvetleaf) assessed as weed growth inhibition at post-emergence treatment […]; type: functional, organism-based; summary of the method: as §1
[5] = test system: Abutilon theophrasti; test: Herbicidal activity against Abutilon theophrasti (velvetleaf) assessed as weed growth inhibition at 75 g/ha post-emergence treatment […]; type: functional; conditions: read-out: GI; summary of the method: as §1
[6] = test system: Setaria viridis; test: Herbicidal activity against Setaria viridis (green foxtail) assessed as weed growth inhibition at 75 g/ha post-emergence treatment […]; type: functional; conditions: read-out: GI; summary of the method: as §1
[7] = test system: Echinochloa crus-galli; test: Herbicidal activity against Echinochloa crus-galli (barnyard grass) (barnyard grass) assessed as weed growth inhibition at 75 g/ha post-emergence treatment […]; type: functional; conditions: read-out: GI; summary of the method: as §1
[8] = test system: Chenopodium album; test: Herbicidal activity against fat hen Chenopodium album assessed as weed growth inhibition at 75 g/ha pre-emergence treatment […]; type: functional; conditions: read-out: GI; summary of the method: as §1
[9] = test system: Chenopodium album; test: Herbicidal activity against fat hen Chenopodium album assessed as weed growth inhibition at 75 g/ha post-emergence treatment […]; type: functional; conditions: read-out: GI; summary of the method: as §1
[10] = test system: Echinochloa crus-galli; test: Herbicidal activity against Echinochloa crus-galli (barnyard grass) (barnyard grass) assessed as weed growth inhibition at 75 g/ha pre-emergence treatment […]; type: functional; conditions: read-out: GI; summary of the method: as §1
[11] = test system: Abutilon theophrasti; test: Herbicidal activity against Abutilon theophrasti (velvetleaf) assessed as weed growth inhibition at 75 g/ha pre-emergence treatment […]; type: functional; conditions: read-out: GI; summary of the method: as §1
[12] = test system: Digitaria sanguinalis; test: Herbicidal activity against crabgrass Digitaria sanguinalis(hairy crabgrass) assessed as weed growth inhibition at post-emergence treatment […]; type: functional, organism-based; summary of the method: as §1
[13] = test system: Digitaria sanguinalis; test: Herbicidal activity against crabgrass Digitaria sanguinalis(hairy crabgrass) assessed as weed growth inhibition at 75 g/ha post-emergence treatment […]; type: functional; conditions: read-out: GI; summary of the method: as §1
[14] = test system: Amaranthus blitum; test: Herbicidal activity against Amaranthus blitum assessed as weed growth inhibition at 75 g/ha post-emergence treatment […]; type: functional; conditions: read-out: GI; summary of the method: as §1

Compound	inhibition of growth at 75 g/ha [1] [%]	inhibition of growth at 75 g/ha [2] [%]	inhibition of growth at 75 g/ha [3] [%]	IC50 [4] [g/ha]	inhibition of growth at 75 g/ha [5] [%]	inhibition of growth at 75 g/ha [6] [%]	inhibition of growth at 75 g/ha [7] [%]	inhibition of growth at 75 g/ha [8] [%]	inhibition of growth at 75 g/ha [9] [%]	inhibition of growth at 75 g/ha [10] [%]	inhibition of growth at 75 g/ha [11] [%]	IC50 [12] [g/ha]	inhibition of growth at 75 g/ha [13] [%]	inhibition of growth at 75 g/ha [14] [%]
O=C1COc2cc(F)c(N3C(=O)C4=C(CCCC4)C3=O)cc2N1CC#CI	> 80	> 80	> 80	2.3	> 80	> 80	> 80	> 80	> 80	> 80	> 80	3.8	> 80	> 80
C#CCN1C(=O)C(C)Oc2cc(F)c(N3C(=O)c4ccccc4C3=O)cc21 (stereo not given)	> 80	< 50	< 50	7.5	> 80	< 50	< 50	> 80	> 80	< 50	> 80	161	< 50	> 80
C#CCN1C(=O)COc2cc(F)c(N3C(=O)c4cccc([N+](=O)[O-])c4C3=O)cc21	< 50	< 50	< 50	300	< 50	< 50	< 50	< 50	< 50	< 50	< 50	210	< 50	< 50
CN1C(=O)COc2cc(F)c(N3C(=O)c4cccc(F)c4C3=O)cc21	50	< 50	< 50	45	> 80	< 50	< 50	50	> 80	< 50	50	> 1800	< 50	> 80
N#CCN1C(=O)COc2cc(F)c(N3C(=O)c4ccccc4C3=O)cc21	< 50	< 50	< 50	92	< 50	< 50	< 50	< 50	< 50	< 50	< 50	57	50	< 50
O=C1COc2cc(F)c(N3C(=O)c4ccccc4C3=O)cc2N1CC#CBr	< 50	< 50	< 50	121	< 50	< 50	< 50	< 50	< 50	< 50	< 50	314	< 50	< 50
C#CCN1C(=O)C(C)Oc2cc(F)c(N3C(=O)c4cccc(F)c4C3=O)cc21 (stereo not given)	> 80	> 80	> 80	7.7	> 80	> 80	> 80	> 80	> 80	> 80	> 80	42	> 80	> 80
C#CCN1C(=O)COc2cc(F)c(N3C(=O)c4ccc(C)cc4C3=O)cc21	< 50	< 50	< 50	28	> 80	< 50	50	< 50	> 80	< 50	< 50	31	> 80	> 80
O=C1COc2cc(F)c(N3C(=O)c4ccccc4C3=O)cc2N1CC#CI	> 80	50	> 80	3.9	> 80	50	< 50	> 80	> 80	< 50	> 80	68	50	> 80
CC1Oc2cc(F)c(N3C(=O)c4ccccc4C3=O)cc2N(CC#CI)C1=O (stereo not given)	> 80	> 80	> 80	7.4	> 80	< 50	< 50	> 80	> 80	> 80	> 80	60	50	> 80
C#CCN1C(=O)COc2cc(F)c(N3C(=O)c4ccccc4C3=O)cc21	> 80	< 50	> 80	7.5	> 80	> 80	> 80	> 80	> 80	< 50	> 80	17	> 80	> 80
C#CCN1C(=O)COc2cc(F)c(N3C(=O)c4cccc(F)c4C3=O)cc21	> 80	> 80	> 80	23	> 80	> 80	> 80	> 80	> 80	> 80	> 80	20	> 80	> 80
CN1C(=O)COc2cc(F)c(N3C(=O)c4ccc(F)cc4C3=O)cc21	< 50	< 50	< 50	161	< 50	< 50	< 50	< 50	< 50	< 50	< 50	172	< 50	< 50
Cc1ccc2c(c1)C(=O)N(c1cc3c(cc1F)OC(C)C(=O)N3CC#CI)C2=O (stereo not given)	> 80	< 50	< 50	30	> 80	< 50	< 50	> 80	> 80	< 50	> 80	> 1800	< 50	> 80
O=C1COc2cc(F)c(N3C(=O)c4cccc(F)c4C3=O)cc2N1CC#CI	> 80	< 50	< 50	7.2	> 80	> 80	> 80	> 80	> 80	< 50	> 80	40	> 80	> 80
